A short description of data set [1]: Membrane permeability by PAMPA assay. It counts as ADME. The settings on record: read-out: permeability. On the technique in general: The PAMPA barrier holds no transporters, so it reflects passive diffusion.
A further data set has as its system Rattus norvegicus. The data set is described as follows: Volume of distribution at steady state in rat at 5 umol/kg, intra arterial and 2 umol/kg, po. The data set is classed as ADME, organism-based. As to conditions: in vivo. The method in brief:
(§1)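 Rat pharmacokinetics after a 5 μmol/kg intraarterial dose and a 2 μmol/kg oral dose, with water as vehicle. Urine collected over 24 h and the fraction of dose excreted as unchanged parent measured. Terminal half-life estimated after intraarterial dosing.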

Data set [2] can be described thus: Half life in rat at 5 umol/kg, intra arterial and 2 umol/kg, po. The settings on record: in vivo. It counts as ADME, organism-based. The method in brief:
as §1

A short description of data set [3]: Clearance in iv dosed rat. The data set is classed as ADME, organism-based. The settings on record: in vivo. The method in brief:
as §1

Data set [4] is described as follows: Drug excretion in rat urine at 5 umol/kg, intra arterial and 2 umol/kg, po. The data set is classed as ADME, organism-based. The settings on record: read-out: Activity. In outline: as §1
Data set [5] is described as follows: Oral bioavailability in rat at 2 umol/kg, po. It counts as ADME, organism-based. The settings on record: in vivo. The method in brief: as §1
A short description of data set [6]: Cmax in rat at 5 umol/kg, intra arterial and 2 umol/kg, po after 0.6 hrs. It counts as ADME, organism-based. More on the design: dose 5 umol/kg, route oral. As to conditions: in vivo. The method in brief: as §1
Data set [7] can be described thus: AUC (0 to infinity) in rat at 5 umol/kg, intra arterial and 2 umol/kg, po. It counts as ADME, organism-based. The settings on record: plasma. More on the design: dose 5 umol/kg, route oral, time infinity. In outline:
as §1

A further data set deals with Canis familiaris. The data set is described as follows: Volume of distribution at steady state in dog at 5 umol/kg, intra arterial and 2 umol/kg, po. The data set is classed as ADME, organism-based, Canis lupus familiaris. The settings on record: in vivo.
Data set [8] is described as follows: Half life in dog at 5 umol/kg, intra arterial and 2 umol/kg, po. It counts as ADME, organism-based, Canis lupus familiaris. As to conditions: in vivo.
Data set [9] is described as follows: Clearance in iv dosed dog. The data set is classed as ADME, organism-based, Canis lupus familiaris. The settings on record: in vivo.
Data set [10] in a line: Drug excretion in dog urine at 5 umol/kg, intra arterial and 2 umol/kg, po. It counts as ADME, organism-based, Canis lupus familiaris. The settings on record: read-out: Activity.
Data set [11] in a line: Oral bioavailability in dog at 2 umol/kg, po. The data set is classed as ADME, organism-based, Canis lupus familiaris. As to conditions: in vivo.
The test system of data set [12] is Mus musculus. Kind of data set: Antidiabetic activity in ob/ob mouse assessed as reduction in blood glucose level at 3 umol/kg, po administered 1 hr prior to glucose challenge by oral glucose tolerance test. The data set is classed as functional. Further details: scale not given: the % may be the effect or the level left. The method in brief:
(§2)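 Male ob/ob mice, 13-14 weeks old, fed a 10% fat diet, fasted overnight. Given vehicle (water) or inhibitor orally at -60 min, then oral glucose 2 g/kg at 0 min. Tail bleeds into EDTA tubes at -60, 0, 15, 30, 60, 90 and 120 min. Plasma glucose read by glucometer, insulin by mouse ELISA. Mean of 12-24 mice/group; one-way ANOVA with Dunnett's test.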

In data set [13] the test system is Mus musculus. Kind of data set: Antidiabetic activity in ob/ob mouse assessed as reduction in blood glucose level at 1 umol/kg, po administered 1 hr prior to glucose challenge by oral glucose tolerance test. It counts as functional. Further details: scale not given: the % may be the effect or the level left. In outline:
as §2

The target in the next data set is hERG (KCNH2) (Homo sapiens, UniProt Q12809). The data set is described as follows: Inhibition of human ERG at 10 uM.
Data set [14] is described as follows: Permeability across human Caco-2 cells. The data set is classed as ADME, cell-based. The settings on record: read-out: permeability. In general terms: Caco-2 cells form a polarised layer with tight junctions and transporters.
Data set [15] is described as follows: Cmax in ob/ob mouse at 3 mg/kg, po after 1 hr. It counts as ADME, organism-based. Further details: dose 3 mg/kg, route oral. The settings on record: in vivo.
The target in a further data set is Dipeptidyl peptidase 8 (Homo sapiens, UniProt Q6V1X1). Kind of data set: Inhibition of human DPP8.
The target in another data set is Dipeptidyl peptidase 9 (Homo sapiens, UniProt Q86TI2). The data set is described as follows: Inhibition of human DPP9.
In data set [16] the test system is Mus musculus. Kind of data set: Antidiabetic activity in ob/ob mouse assessed as increase in insulin level at 3 umol/kg, po administered 1 hr prior to glucose challenge by oral glucose tolerance test. It counts as functional. The method in brief:
as §2

The test system of data set [17] is Mus musculus. Kind of data set: Antidiabetic activity in ob/ob mouse assessed as increase in insulin level at 1 umol/kg, po administered 1 hr prior to glucose challenge by oral glucose tolerance test. The data set is classed as functional. The method in brief: as §2
In data set [18] the test system is Mus musculus. Kind of data set: In vivo inhibition of DPP4 activity in ob/ob mouse plasma at 1 umol/kg, po. The data set is classed as functional.
Data set [19] deals with Mus musculus. The data set is described as follows: In vivo inhibition of DPP4 activity in ob/ob mouse plasma at 3 umol/kg, po. The data set is classed as functional.

Chain of hERG (KCNH2) (Q12809 whole entry): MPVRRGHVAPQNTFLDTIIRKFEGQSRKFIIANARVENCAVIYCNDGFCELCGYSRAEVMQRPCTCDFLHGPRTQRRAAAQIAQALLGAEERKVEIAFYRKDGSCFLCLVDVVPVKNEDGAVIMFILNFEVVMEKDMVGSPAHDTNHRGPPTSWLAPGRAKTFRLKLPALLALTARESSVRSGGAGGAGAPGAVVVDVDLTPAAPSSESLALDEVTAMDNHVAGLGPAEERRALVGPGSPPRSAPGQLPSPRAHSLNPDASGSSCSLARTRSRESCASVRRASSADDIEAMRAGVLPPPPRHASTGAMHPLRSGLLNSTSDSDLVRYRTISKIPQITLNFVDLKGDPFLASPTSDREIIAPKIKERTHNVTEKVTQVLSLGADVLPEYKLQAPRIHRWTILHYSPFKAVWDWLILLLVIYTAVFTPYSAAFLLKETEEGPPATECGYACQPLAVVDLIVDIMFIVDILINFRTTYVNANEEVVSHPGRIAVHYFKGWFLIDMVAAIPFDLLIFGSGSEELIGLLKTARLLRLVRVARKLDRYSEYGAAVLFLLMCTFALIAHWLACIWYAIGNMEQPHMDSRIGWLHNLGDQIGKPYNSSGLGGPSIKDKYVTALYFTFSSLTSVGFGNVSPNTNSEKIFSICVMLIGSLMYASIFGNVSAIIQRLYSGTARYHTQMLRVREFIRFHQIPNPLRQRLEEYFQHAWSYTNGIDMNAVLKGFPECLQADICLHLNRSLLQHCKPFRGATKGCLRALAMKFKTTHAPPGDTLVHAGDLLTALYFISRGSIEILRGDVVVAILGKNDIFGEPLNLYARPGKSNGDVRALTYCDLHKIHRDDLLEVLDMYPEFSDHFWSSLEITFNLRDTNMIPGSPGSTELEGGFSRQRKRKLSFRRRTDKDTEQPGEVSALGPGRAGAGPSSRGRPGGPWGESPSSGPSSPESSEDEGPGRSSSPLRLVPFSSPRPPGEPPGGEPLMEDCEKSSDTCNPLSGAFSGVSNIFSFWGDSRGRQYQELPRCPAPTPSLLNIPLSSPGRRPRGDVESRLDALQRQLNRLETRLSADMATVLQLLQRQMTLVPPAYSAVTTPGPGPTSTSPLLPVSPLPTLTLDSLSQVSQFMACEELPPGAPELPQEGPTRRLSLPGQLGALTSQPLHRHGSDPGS
Chain of Dipeptidyl peptidase 9 (Q86TI2 whole entry): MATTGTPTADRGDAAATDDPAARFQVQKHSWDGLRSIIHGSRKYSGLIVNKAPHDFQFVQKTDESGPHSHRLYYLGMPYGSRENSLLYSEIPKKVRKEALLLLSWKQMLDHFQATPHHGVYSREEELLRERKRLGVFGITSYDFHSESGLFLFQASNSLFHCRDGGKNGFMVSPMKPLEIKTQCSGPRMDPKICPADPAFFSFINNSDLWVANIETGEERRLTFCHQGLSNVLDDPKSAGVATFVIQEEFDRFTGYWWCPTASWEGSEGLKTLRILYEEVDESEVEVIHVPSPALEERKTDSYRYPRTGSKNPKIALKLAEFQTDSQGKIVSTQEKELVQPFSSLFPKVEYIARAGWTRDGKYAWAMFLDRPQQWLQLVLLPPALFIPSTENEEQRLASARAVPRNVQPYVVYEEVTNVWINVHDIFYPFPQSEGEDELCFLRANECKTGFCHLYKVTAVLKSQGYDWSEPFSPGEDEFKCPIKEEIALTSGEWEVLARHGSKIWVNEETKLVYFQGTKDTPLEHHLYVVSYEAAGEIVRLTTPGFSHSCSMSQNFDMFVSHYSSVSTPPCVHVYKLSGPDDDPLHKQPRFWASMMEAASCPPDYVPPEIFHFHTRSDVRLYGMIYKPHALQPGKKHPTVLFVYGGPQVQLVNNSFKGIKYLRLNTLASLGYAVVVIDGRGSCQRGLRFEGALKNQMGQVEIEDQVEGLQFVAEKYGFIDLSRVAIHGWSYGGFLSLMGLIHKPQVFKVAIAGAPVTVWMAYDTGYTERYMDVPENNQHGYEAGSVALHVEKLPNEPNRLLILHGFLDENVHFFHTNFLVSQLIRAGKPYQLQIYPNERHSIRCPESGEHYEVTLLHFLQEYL
Chain of Dipeptidyl peptidase 8 (Q6V1X1 whole entry): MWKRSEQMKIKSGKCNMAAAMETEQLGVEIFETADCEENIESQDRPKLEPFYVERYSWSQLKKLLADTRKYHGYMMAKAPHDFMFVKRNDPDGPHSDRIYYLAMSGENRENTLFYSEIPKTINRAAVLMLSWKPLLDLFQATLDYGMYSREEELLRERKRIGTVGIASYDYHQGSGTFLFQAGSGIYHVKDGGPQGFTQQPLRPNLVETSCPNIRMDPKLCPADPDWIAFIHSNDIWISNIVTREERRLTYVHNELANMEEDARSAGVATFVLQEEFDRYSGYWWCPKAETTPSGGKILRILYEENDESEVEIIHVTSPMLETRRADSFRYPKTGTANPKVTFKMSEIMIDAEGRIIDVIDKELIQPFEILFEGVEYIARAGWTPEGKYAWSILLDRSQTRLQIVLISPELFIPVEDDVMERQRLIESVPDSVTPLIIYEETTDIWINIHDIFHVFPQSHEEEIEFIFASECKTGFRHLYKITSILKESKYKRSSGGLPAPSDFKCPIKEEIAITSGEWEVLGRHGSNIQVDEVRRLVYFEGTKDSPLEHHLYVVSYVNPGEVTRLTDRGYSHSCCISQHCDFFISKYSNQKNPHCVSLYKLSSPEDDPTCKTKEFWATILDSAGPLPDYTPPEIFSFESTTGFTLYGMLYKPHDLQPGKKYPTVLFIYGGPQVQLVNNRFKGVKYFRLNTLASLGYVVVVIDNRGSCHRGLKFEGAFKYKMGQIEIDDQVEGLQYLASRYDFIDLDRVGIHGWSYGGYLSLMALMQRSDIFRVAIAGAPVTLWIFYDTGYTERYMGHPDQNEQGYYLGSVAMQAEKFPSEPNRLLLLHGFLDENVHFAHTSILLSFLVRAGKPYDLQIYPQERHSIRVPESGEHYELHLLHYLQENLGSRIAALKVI

One may read the half-life as how long it takes for the measured level to halve. What is called clearance is the rate of elimination divided by the concentration. Broadly, the bioavailability is the share of a dose that reaches the circulation, judged against a reference dose that is usually intravenous. As usually defined, the Cmax is the highest concentration seen after dosing. The term AUC(0-inf) denotes total exposure, with the tail of the curve extrapolated. With `Cc1nc2nc(C(=O)N3CCOCC3)cn2c(-c2ccc(Cl)cc2Cl)c1CN`, the Papp in data set [1] amounted to 46.4 ×10⁻⁶ cm/s. Moreover, the Vdss with Rattus norvegicus was 1.3 L/kg; with Canis familiaris, 1.5 L/kg. Further, the results for the half-life in data set [2] and in data set [8] were 1.6 h and 4.6 h, respectively. Besides, the clearance in data set [3] came out at 25.4 mL/min/kg; in [9], 7.9 mL/min/kg. Further, the results for the dose excreted in data set [4] and in [10] were 56% and 41%, respectively. The bioavailability in data set [5] came out at 54%; in [11], 76%. In [6], this compound returned a Cmax of 324 nM. In [7], this compound showed an AUC(0-inf) of 0.714 µM·h. The Activity is 63% in the data set with Mus musculus [12] and 66% in the data set on Mus musculus [13].

As usually defined, the inhibition is the change of the read-out against control, counted positive when it falls. In turn, `CCOC(=O)c1cn2c(-c3ccc(Cl)cc3Cl)c(CN)c(C)nc2n1` had an inhibition at 10 µM against hERG (KCNH2) of 23%.

For `Cc1nc2nc(C(=O)N3CC[C@H](NS(C)(=O)=O)C3)cn2c(-c2ccc(Cl)cc2Cl)c1CN`, the Papp in data set [14] was less than 1.5 ×10⁻⁶ cm/s. This compound also displayed a Cmax in [15] of 45 nM.

Turning to `Cc1nc2nc(-c3ccccc3)cn2c(-c2ccc(Cl)cc2Cl)c1CN`, on hERG (KCNH2), 10 µM produced 74% inhibition.

Turning to `Cc1nc2nc(C(=O)N3CCCC3)cn2c(-c2ccc(Cl)cc2Cl)c1CN`, the Papp in [1] came out at 51.8 ×10⁻⁶ cm/s.

For orientation: Ki means the dissociation constant of the complex between target and ligand, obtained from inhibition or displacement. For the compound `Cc1nc2nc(C(=O)NC3CCN(C(C)C)CC3)cn2c(-c2ccc(Cl)cc2Cl)c1CN`, the inhibitory constant (Ki) at Dipeptidyl peptidase 8 and at Dipeptidyl peptidase 9 was greater than 10 µM each time.

Broadly, the inhibition in vivo is the drop in the measured response relative to a control, in per cent. Regarding `CCn1nccc1NC(=O)c1cn2c(-c3ccc(Cl)cc3Cl)c(CN)c(C)nc2n1`, the Papp in data set [1] is 66.9 ×10⁻⁶ cm/s. In addition, at hERG (KCNH2), the inhibition at 10 µM was 31%. The Vdss in the data set with Rattus norvegicus was 3.9 L/kg. The compound also showed a half-life in [2] of 2.1 h. The compound also registered a clearance in [3] of 43.2 mL/min/kg. For the same compound, the dose excreted in [4] came out at 4.4%. The compound further registered a bioavailability in data set [5] of 64%. Also, the Activity in the data set with Mus musculus [12] is recorded as 58%; in the data set on Mus musculus [13], 40%; in the data set with Mus musculus [16] it was 129%; with Mus musculus [17], 93%. In the data set on Mus musculus [18], this compound gave an inhibition in vivo at 1 µmol/kg of 62%. Further, the inhibition in vivo at 3 µmol/kg with Mus musculus [19] stood at 52.8%.

`Cc1nc2nc(C(=O)NCCN3CCCCC3)cn2c(-c2ccc(Cl)cc2Cl)c1CN`: at Dipeptidyl peptidase 9, the inhibitory constant (Ki) was greater than 30 µM.

(Values after ChEMBL document CHEMBL1212920, “Discovery of 6-(aminomethyl)-5-(2,4-dichlorophenyl)-7-methylimidazo[1,2-a]pyrimidine-2-carboxamides as potent, selective dipeptidyl peptidase-4 (DPP4) inhibitors” (J Med Chem, 2010).)
